Screening data deposited in PubChem by several laboratories.
Rows were chosen to be rich in hits. Some 3.1% of all compounds tested hit in one or more screens of this group.
PP5 inh = blocks human protein phosphatase 5 activity. actives 0.18% (n = 320,000). purified PP5c, OMFP substrate fluorescence. inhibition, % at 6.7 µM;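 active = inhibition above the campaign's mean inhibition across all tested compounds plus 3 SD, cut at about 9.5% in these data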
CTSL1 counter = blocks F. hepatica cathepsin L1 in PFM18AAP counter-screen; recombinant F. hepatica cathepsin L1, Z-Leu-Arg-MCA fluorescence; inhibition, % at 5.96 µM; actives 0.49% (n = 300,000); AID 1906;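 active = inhibition above the mean of all tested compounds plus 3 SD, set per screening campaign, cut at about 17% in these data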
core dimer inh = blocks dimerization of HCV core protein | inhibition, % at 5 µM | actives 0.33% (n = 300,000) | AID 1899 | TR-FRET GST/Flag-core106 dimerization, 1536-well;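 active = inhibition above the mean of all tested compounds plus 3 SD, set per screening campaign, cut at about 45% in these data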
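Material: GST/Flag-tagged HCV core106 proteins. Incubation: 4 h, 22.5 °C incubation. Read-out basis: inhibition (%) from 671 over 617 nm ratio. Measured by: TR-FRET, excitation 340 nm, emission 617 and 671 nm.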
PP1 inh = blocks human PP1-alpha phosphatase, a PP5 counter-screen; P62136; purified PP1alpha, OMFP fluorescence; inhibition, % at 6.7 µM; actives 0.9% (n = 320,000);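 active = inhibition above the mean inhibition of all tested compounds plus 3 SD, computed separately for each screening campaign, cut at about 15% in these data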
Target sequence (P62136 whole entry, looked up): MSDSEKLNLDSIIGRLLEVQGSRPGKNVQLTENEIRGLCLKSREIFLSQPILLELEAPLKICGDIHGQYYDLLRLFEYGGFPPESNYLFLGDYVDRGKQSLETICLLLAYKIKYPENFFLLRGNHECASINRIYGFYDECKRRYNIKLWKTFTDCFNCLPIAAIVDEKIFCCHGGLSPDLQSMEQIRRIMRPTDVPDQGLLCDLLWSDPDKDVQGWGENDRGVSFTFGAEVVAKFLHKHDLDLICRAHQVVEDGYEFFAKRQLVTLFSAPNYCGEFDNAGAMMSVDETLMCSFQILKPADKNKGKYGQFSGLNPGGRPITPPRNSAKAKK
Myeloid diff MLP = myeloid differentiation induction; actives 1% (n = 360,000); calls only at 10 µM; ER-HoxA9 myeloid progenitors, lysozyme-GFP differentiation, flow cytometry;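 active = normalized GFP-positive differentiation at or above the plate's own cutoff, the solvent-only control mean plus 3 SD; inconclusive = no clear call, values can overlap the other calls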;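 note: cells exposed to compound for four days before flow analysis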
NadD block = blocks S. aureus nicotinate mononucleotide adenylyltransferase | inhibition, % at 20 µM | actives 0.78% (n = 360,000) | purified NadD enzyme, colorimetric absorbance read-out; in the data active = inhibition above about 26%
NadD inh conf = confirmation of Staphylococcus aureus NadD inhibitors. shares compounds with NadD block. purified S. aureus NadD, colorimetric enzyme assay. inhibition, % at 20 µM. actives 13% (n = 2,000); in the data active = inhibition mostly above about 42%, no sharp cut-off; inactive = mostly below about 42%
Of the large screens only hits and unclear results are named; the others gave an inactive call (follow-up assays come after a bar, where shown).

O=C(N/N=C/c1coc2ccccc2c1=O)c1cn(-c2ccccc2)nc1-c1ccccc1	NadD block 36 | NadD inh conf inactive
O=C(N[C@H]1C/C=C\C[C@@H](CC(=O)N(CCO)Cc2ccccc2)C(=O)N[C@H](Cc2c[nH]c3ccccc23)COC1=O)OCC1c2ccccc2-c2ccccc21	NadD block 35.7 (no result: PP5 inh, CTSL1 counter, core dimer inh, PP1 inh) | NadD inh conf inactive
Cc1ccc(Nc2nnc(C3C(=O)N(C)C4(C)CC3c3cc(Br)ccc3O4)s2)cc1 (stereo not drawn)	NadD block 27.7 | NadD inh conf inactive
CCN(CC(=O)Nc1ccc2c(c1)OCCO2)C(=O)c1cccc(OCC(C)C)c1	none
Cc1ccc(C(=O)OCC(=O)N2CCCC2)cc1	none
CN(CCO)c1nc(N)c2c(N)nc3c(c2c1C#N)CC(=O)N3C1CCCC1	none (no result: Myeloid diff MLP, NadD block)
Cc1noc(C)c1NC(=O)N(C)C[C@@H]1Oc2c(NC(=O)c3ccncc3)cccc2C(=O)N([C@H](C)CO)C[C@@H]1C	NadD block 36 (no result: PP5 inh, CTSL1 counter, core dimer inh, PP1 inh) | NadD inh conf 57
O=[N+]([O-])c1ccccc1/C=C/C=N/Nc1ccc(S(=O)(=O)Nc2ccc(Cl)cc2)cc1[N+](=O)[O-]	NadD block 26 | NadD inh conf inactive
CC(C)n1cc(/C=N\NC(=O)c2cc3c(ccc4ccccc43)o2)c2ccccc21	NadD block 33 (no result: PP5 inh, CTSL1 counter, core dimer inh, PP1 inh) | NadD inh conf inactive
O=C(CNc1cccc2ccccc12)N/N=C/c1ccc([N+](=O)[O-])cc1	NadD block 40 | NadD inh conf 44
CC(C)(C)n1nnnc1C(c1ccccc1)N1CCN(C(=O)C2CCCO2)CC1 (stereo not drawn)	none (no result: PP5 inh, CTSL1 counter, core dimer inh, PP1 inh)
COc1cc2nc(N3CCNCC3)nc(N)c2cc1OC	NadD block 34 | NadD inh conf inactive
COc1cc2c(cc1OC)CC(C(=O)NCc1ccccc1)NC2 (stereo not drawn)	none
COc1ccc(N/C(=N/c2nc(C)cc(C)n2)NC(=O)Nc2ccc(Cl)c(Cl)c2)c(OC)c1	NadD block 33.2 | NadD inh conf inactive
O=C(N[C@H]1C/C=C\C[C@H](CC(=O)N(CCO)Cc2ccccc2)C(=O)N[C@H](Cc2c[nH]c3ccccc23)COC1=O)OCC1c2ccccc2-c2ccccc21	NadD block 32.4 (no result: PP5 inh, CTSL1 counter, core dimer inh, PP1 inh) | NadD inh conf inactive
C[C@@H]1CN([C@@H](C)CO)C(=O)Cc2cc(NC(=O)Nc3cccc4ccccc34)ccc2O[C@@H]1CN(C)Cc1ccc(C(F)(F)F)cc1	NadD block 31 (no result: PP5 inh, CTSL1 counter, core dimer inh, PP1 inh) | NadD inh conf inactive
Cc1cccc(-c2ocnc2C(=O)Nc2ncc(C)s2)c1	none (no result: PP5 inh, CTSL1 counter, core dimer inh, PP1 inh)
Cc1ccc(NS(=O)(=O)c2cc(NC(=O)c3ccc4c(c3)NC(=O)CS4)ccc2Cl)c(C)c1	NadD block 37 | NadD inh conf 52
CC1(C(=O)NS(=O)(=O)c2cccc(Cl)c2)CCN1C(=O)c1cccc2ccccc12 (stereo not drawn)	none (no result: PP5 inh, CTSL1 counter, core dimer inh, PP1 inh)
CCc1ccc(NC(=O)C(C)OC(=O)c2ccc(NS(=O)(=O)c3ccc(C)c([N+](=O)[O-])c3)cc2)cc1 (stereo not drawn)	NadD block 45.1 | NadD inh conf 45.9
O=C(NC1CCN(Cc2ccccc2)CC1)C1CCN(S(=O)(=O)c2cccc3cccnc23)CC1	none
COc1cccc(/C=C2\SC(=S)N(CCC(=O)NNC(=O)c3ccccc3OC)C2=O)c1	none
Nc1c(C(=O)c2ccccc2)sc2snc(SCC(=O)c3ccccc3)c12	Myeloid diff MLP active, NadD block 37 | NadD inh conf inactive
O=C(C1CCCCC1)N1C[C@H](O)[C@@H](n2cc(C3CC3)nn2)C[C@@H]1c1ccccc1	none (no result: PP5 inh, CTSL1 counter, core dimer inh, PP1 inh)
Cc1cc(C)n(-c2nnc3n2N=C(c2ccccc2)CS3)n1	none
O=C(CSc1nnc2scc(-c3ccccc3)n12)Nc1nsc(-c2ccc(Cl)cc2)n1	NadD block 41.0 | NadD inh conf inactive
Cc1ccc(C(CCN(Cc2ccccc2)C(=O)c2ccco2)c2ccco2)cc1 (stereo not drawn)	NadD block 37.6 | NadD inh conf inactive
CCCc1cc(=O)n(-c2nc3ccccc3s2)[nH]1	none
Cc1snc(S(=O)(=O)/C(C#N)=N\Nc2ccccc2)c1C#N	none
COc1ccc(C2C(C#N)=C(N)Oc3cc(O)ccc32)cc1Cl (stereo not drawn)	none
O=C(CCc1nc2ccccc2c(=O)[nH]1)Nc1cc(C(F)(F)F)ccc1N1CCCC1	none (no result: CTSL1 counter, core dimer inh)
CCOC(=O)C1=C(Cc2ccc(C)cc2)C(=O)c2ccccc2C1=O	none (no result: Myeloid diff MLP, NadD block)
O=C(CCc1ccccc1)Nc1cccc([N+](=O)[O-])c1	none
FC(F)(F)c1nnc(-c2ccccc2)nc1Sc1ccc(Cl)cc1	NadD block 33 | NadD inh conf inactive
O=C(O)c1ccc(/C=N/NC(=O)c2cc(-c3ccc4c5c(cccc35)CC4)n[nH]2)cc1	NadD block 28 | NadD inh conf inactive
CCCCc1c(Cc2ccccc2)ncn1CCc1ccccc1OC	none (no result: PP5 inh, CTSL1 counter, core dimer inh, PP1 inh)
CCc1ccc2nc(NC(=O)C3CCN(c4ncnc5sc(C)c(C)c45)CC3)sc2c1	NadD block 33 (no result: CTSL1 counter, core dimer inh) | NadD inh conf inactive
COc1ccc([C@H]2C(C#N)=C([S-])N[C@](C)(O)[C@@H]2[n+]2ccccc2)cc1	Myeloid diff MLP active, NadD block 45 (no result: PP5 inh, CTSL1 counter, core dimer inh, PP1 inh) | NadD inh conf inactive
c1ccc(-c2cc(-c3nn4c(-c5ccco5)nnc4s3)c3ccccc3n2)cc1	Myeloid diff MLP inconclusive, NadD block 47 | NadD inh conf inactive
Cc1ccc(S(=O)(=O)NC2CC2)cc1	none
FC(F)(F)c1cccc(CNC2c3ccccc3-c3ccccc32)c1	none
COc1cc(-c2ccc(Nc3ccccc3C(=O)O)c(OC)c2)ccc1Nc1ccccc1C(=O)O	NadD block 50 (no result: PP5 inh, CTSL1 counter, core dimer inh, PP1 inh) | NadD inh conf inactive
Cc1ccc(C(=O)N2CCCC(CCC(=O)NCc3ccc(F)c(F)c3)C2)cn1 (stereo not drawn)	Myeloid diff MLP inconclusive (no result: PP5 inh, CTSL1 counter, core dimer inh, PP1 inh)
CC(C)Cn1c(-c2csc3ccccc23)n[nH]c1=S	NadD block 34 | NadD inh conf inactive
COc1cc(S(=O)(=O)NC2CCCCC2C)ccc1F (stereo not drawn)	none
CCCn1c(N)c(N(CCOC)C(=O)CSc2ccccc2)c(=O)[nH]c1=O	none (no result: CTSL1 counter, core dimer inh)
Nc1ccc2nc(-c3ccc(N)c(Cl)c3)[nH]c2c1	NadD block 41 | NadD inh conf inactive
CC1=CC(=O)N(c2cccc3c(N4C(=O)C=C(C)C4=O)cccc23)C1=O	NadD block 58 (no result: PP5 inh, CTSL1 counter, core dimer inh, PP1 inh) | NadD inh conf inactive
Cc1cccc(C(=O)c2c(N)sc3c2CCC(C)C3)c1 (stereo not drawn)	none
S=c1[nH]nc(-c2cc(-c3ccccc3)n[nH]2)n1/N=C/c1ccc(Cl)cc1	NadD block 26 | NadD inh conf inactive
C#CCN(C[C@H]1[C@H](OC(=O)Nc2cccs2)[C@H](OC(=O)Nc2cccs2)C[C@H]2C(=O)N(c3ccccc3)C(=O)[C@@H]12)S(=O)(=O)c1ccc(C)cc1	NadD block 35 (no result: PP5 inh, CTSL1 counter, core dimer inh, PP1 inh) | NadD inh conf 50
